Measured values reported in paper PMC6387680 (Leukemia & lymphoma, 2011).
Values joined by “and” are separate entries in the source; they are usually repeats but may differ in a detail not shown here. Equal entries are not always repeated.

What was measured:
lymphocyte count = conditions: associated with decreasing lymph node size; cited from earlier work
[1] = system: patients with relapsed lymphoma or CLL; test: Toxicity of cycle 1 UCN-01 alone; assay type: in vivo, human
[2] = Plasma UCN-01 pharmacokinetics; assay type: in vivo, human
[3] = system: absolute lymphocyte count (ALC); test: Absolute lymphocyte count after UCN-01; assay type: in vivo, human
Neoplastic B cells = test: In vivo apoptosis by annexin V-FITC flow cytometry of peripheral blood; design: species or system human; conditions: for Peak value of apoptosis (annexin V-positive cells): CLL patient; for apoptotic B cells positive for CD19 and annexin V: time point not stated
Outline: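 Peripheral blood was stained within 12 h of collection. Erythrocytes were lysed (150 mM NH4Cl, 10 mM KHCO3, 0.1 mM EDTA; 10 min, room temperature), spun 500 × g for 15 min and washed twice in PBS/0.1% NaN3. Cells were co-stained 30 min with annexin V-FITC plus tumour-marker antibodies (CD19, CD5 for CLL). Four-colour flow, ≥5000 lymphocytes per tube. Controls were thawed lymphocytes (positive) and fresh whole blood (negative).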

[4] = system: patients with refractory neoplasms; conditions: cited from earlier work
[5] = system: patients with refractory solid tumors; conditions: 24 patients; cited from earlier work
[6] = cycle 1 UCN-01 alone, n (%) of 18 patients
[7] = human, plasma, iv, 45 mg/m^2/day
[8] = median, n=15, cycle 1, 72 h IV infusion at 45 mg/m^2/day

Q: With CC[C@H](Nc1ncnc2[nH]cnc12)c1nc2cccc(F)c2c(=O)n1-c1ccccc1 [CAL-101] as the compound, how does the “patients with an increase in lymphocyte count” value (lymphocyte count) read?
A: 60%

Q: With CN[C@@H]1C[C@H]2O[C@@](C)([C@@H]1OC)n1c3ccccc3c3c4c(c5c6ccccc6n2c5c31)C(=O)N[C@@H]4O [UCN-01, 7-hydroxystaurosporine] as the compound, how does the “grade 4 hyperuricemia, patients” value ([1]; among the three patients with tumor lysis syndrome) read?
A: three

Q: And the “Single episodes of grade 2 toxicities” value ([1]; cycle 1 UCN-01 alone)?
A: an elevated bicarbonate level, circulation cardiac-other, constipation, an elevated CPK, depression, dyspepsia, pruritus, and taste disturbance

Q: What about the “grade 3 toxicities that occurred one time during cycle 1” value ([1]; cycle 1 UCN-01 alone) of the same compound?
A: isolated elevated SGPT and one episode of febrile neutropenia

Q: And the “Amylase, grade 2 or 3 toxicity” value [1, 6]?
A: 2(11%)

Q: What about the “Creatinine, grade 2 or 3 toxicity” value [1, 6] of the same compound?
A: 4(22%)

Q: What about the “Headache, grade 2 or 3 toxicity” value [1, 6] of the same compound?
A: 8(44%)

Q: What about the “Hemoglobin, grade 2 or 3 toxicity” value [1, 6] of the same compound?
A: 6(33%)

Q: And the “Hyperglycemia, grade 2 or 3 toxicity” value [1, 6]?
A: 12(67%)

Q: What about the “Hypermagnesemia, grade 2 or 3 toxicity” value [1, 6] of the same compound?
A: 3(16%)

Q: What about the “Hypoalbuminemia, grade 2 or 3 toxicity” value [1, 6] of the same compound?
A: 2(11%)

Q: And the “Hypocalcemia, grade 2 or 3 toxicity” value [1, 6]?
A: 6(33%)

Q: What about the “Hyponatremia, grade 2 or 3 toxicity” value [1, 6] of the same compound?
A: 2(11%)

Q: And the “Hypoxia, grade 2 or 3 toxicity” value [1, 6]?
A: 6(33%)

Q: And the “Inf w/o neut (infection without neutropenia), grade 2 or 3 toxicity” value [1, 6]?
A: 2(11%)

Q: What about the “Leukopenia, grade 2 or 3 toxicity” value [1, 6] of the same compound?
A: 3(16%)

Q: What about the “Lymphopenia, grade 2 or 3 toxicity” value [1, 6] of the same compound?
A: 5(27%)

Q: And the “Myalgia, grade 2 or 3 toxicity” value [1, 6]?
A: 2(11%)

Q: What about the “Nausea, grade 2 or 3 toxicity” value [1, 6] of the same compound?
A: 8(44%)

Q: What about the “Neutropenia, grade 2 or 3 toxicity” value [1, 6] of the same compound?
A: 4(22%)

Q: What about the “Rash/desquamation, grade 2 or 3 toxicity” value [1, 6] of the same compound?
A: 2(11%)

Q: And the “SGOT (AST), grade 2 or 3 toxicity” value [1, 6]?
A: 3(16%)

Q: What about the “Stomatitis, grade 2 or 3 toxicity” value [1, 6] of the same compound?
A: 3(16%)

Q: What about the “Sup/vnt arrh (supraventricular arrhythmia), grade 2 or 3 toxicity” value [1, 6] of the same compound?
A: 2(11%)

Q: And the “Trans prbcs (transfused packed red blood cells), grade 2 or 3 toxicity” value [1, 6]?
A: 3(16%)

Q: What about the “Tumor lysis, grade 2 or 3 toxicity” value [1, 6] of the same compound?
A: 3(16%)

Q: What about the “Vomiting, grade 2 or 3 toxicity” value [1, 6] of the same compound?
A: 4(22%)

Q: And the “tumor lysis syndrome (grade 3, CTCAE v2), patients” value ([1]; in vivo)?
A: Three

Q: And the “Hypocalcemia (grade 2), patients” value ([1]; six patients)?
A: 33%

Q: And the creatinine peak ([1]; tumor lysis patients with renal dysfunction)?
A: 2.1 mg/dL

Q: And the “serum blood urea nitrogen [BUN] peak” value ([1]; two tumor lysis patients with renal dysfunction)?
A: 66 mg/dL and 40 mg/dL

Q: What about the “difference in UCN-01 CLtot between cycle 1 (without FAMP) and cycle 2 (with FAMP)” value ([2]; five evaluable patients, paired t-test p = 0.27) of the same compound?
A: no intra-individual difference

Q: What about the Vd ([2]; human, plasma, intravenous, 45 mg/m^2/day) of the same compound?
A: 3 to 18 L

Q: What about the AUC(0-inf) [2, 7] of the same compound?
A: 7260 µg·h/mL

Q: And the Cmax [2, 7]?
A: 16700 ng/mL

Q: What about the VλZ [2, 8] of the same compound?
A: 7.4 L

Q: And the “t1/2 (terminal)” value [2, 8]?
A: 15.02 days

Q: What about the “day of peak lymphocytosis” value ([3]; cycle 1) of the same compound?
A: ≤ 4 days

Q: What about the “increase in the absolute lymphocyte count (ALC)” value ([3]; first three of four patients with CLL, first cycle of UCN-01 alone) of the same compound?
A: 2.0–2.7 fold

Q: And the “patients with lymphocytosis following UCN-01” value ([3]; in vivo)?
A: 15 of 18

Q: What about the “Peak value of apoptosis (annexin V-positive cells)” value (Neoplastic B cells; day 4 of cycle 1) of the same compound?
A: 15%

Q: And the “Peak value of apoptosis (annexin V-positive cells)” value (Neoplastic B cells; day 28 of cycle 1)?
A: 8%

Q: What about the “apoptotic B cells positive for CD19 and annexin V” value (“apoptotic B cells positive” below) (Neoplastic B cells; patient 10, Figure 2 (B), low level) of the same compound?
A: 2.6%

Q: What about the “apoptotic B cells positive” value (Neoplastic B cells; patient 17, Figure 2 (C), low level) of the same compound?
A: 3.8%

Q: What about the “apoptotic B cells positive” value (Neoplastic B cells; patient 17, Figure 2 (E), high level) of the same compound?
A: 38.9%

Q: And the “MTD / recommended phase II dose” value ([4]; 3-day infusion)?
A: 42.5 mg/m^2/day

Q: What about the “grade 4 hyperglycemia, patients” value ([4]; 42.5 dose level, complicated by steroids) of the same compound?
A: 1/9

Q: What about the significant hematopoietic toxicity [4] of the same compound?
A: None of the patients had significant hematopoietic toxicity

Q: What about the “dose level at which DLT (> grade 3) occurred” value ([4]; nausea/vomiting, hyperglycemia, transient hypoxia) of the same compound?
A: 53 mg/m^2/ day

Q: And the objective responses [5]?
A: no objective responses

Q: And the toxicities noted [5]?
A: grade 1–2 nausea, vomiting, hyperglycemia, and hypotension
